# Measured values as given in ChEMBL document CHEMBL1139344, “Antagonists of the human A(2A) adenosine receptor. 4. Design, synthesis, and preclinical evaluation of 7-aryltriazolo[4,5-d]pyrimidines” (J Med Chem, 2009).
# The source made the active and inactive calls. The calls are words filed in the database; no cut-off is given here.
# Experiments:
# [1] = Solubility at neutral pH; type: physicochemical
# Adenosine receptor A1 = molecular target: T1, Adenosine receptor A1 (Homo sapiens, UniProt P30542); test: Displacement of radioligand from human recombinant adenosine A1 receptor at 21 degC after 90 mins by cell-based microplate scintillation counting
# T1 sequence (P30542 whole entry): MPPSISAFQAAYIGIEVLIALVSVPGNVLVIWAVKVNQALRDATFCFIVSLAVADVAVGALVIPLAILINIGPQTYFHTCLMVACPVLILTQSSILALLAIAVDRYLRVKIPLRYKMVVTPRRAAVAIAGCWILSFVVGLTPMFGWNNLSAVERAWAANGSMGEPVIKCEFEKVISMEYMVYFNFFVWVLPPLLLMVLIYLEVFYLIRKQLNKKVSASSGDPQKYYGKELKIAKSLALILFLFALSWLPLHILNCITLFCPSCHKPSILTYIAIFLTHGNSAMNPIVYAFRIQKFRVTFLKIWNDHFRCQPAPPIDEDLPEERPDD
# Rattus norvegicus [2] = test: Reversal of haloperidol-induced hypolocomotion in po dosed Sprague-Dawley rat assessed as time spent for locomotor activity administered 15 mins prior to testing done for 60 mins; type: functional, organism-based
# Method in brief: (§1)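 Haloperidol (0.2 mg/kg ip) used to induce hypolocomotion; antagonist given orally over 0.01-10 mg/kg in mouse and rat; activity scored as time spent active during a 60 min session; p < 0.05 versus vehicle (+haloperidol) control; minimal effective dose taken as lowest active dose.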
# Adenosine receptor A3 = molecular target: T2, Adenosine receptor A3 (Homo sapiens, UniProt P0DMS8); test: Displacement of radioligand from human recombinant adenosine A3 receptor at 21 degC after 60 mins by cell-based microplate scintillation counting
# T2 sequence (P0DMS8 whole entry): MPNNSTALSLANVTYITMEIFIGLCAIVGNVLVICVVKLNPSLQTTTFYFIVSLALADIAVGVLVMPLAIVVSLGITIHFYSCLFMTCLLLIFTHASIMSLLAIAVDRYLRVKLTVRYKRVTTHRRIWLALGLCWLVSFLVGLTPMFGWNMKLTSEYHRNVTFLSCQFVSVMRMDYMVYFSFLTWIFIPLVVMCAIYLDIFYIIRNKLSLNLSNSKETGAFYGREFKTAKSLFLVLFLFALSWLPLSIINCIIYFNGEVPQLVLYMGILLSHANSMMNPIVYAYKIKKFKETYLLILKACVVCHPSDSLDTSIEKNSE
# Adenosine receptor A2a [3] = molecular target: T3, Adenosine receptor A2a (Homo sapiens, UniProt P29274); test: Displacement of radioligand from human recombinant adenosine A2A receptor at 21 degC after 90 mins by cell-based microplate scintillation counting
# T3 sequence (P29274 whole entry): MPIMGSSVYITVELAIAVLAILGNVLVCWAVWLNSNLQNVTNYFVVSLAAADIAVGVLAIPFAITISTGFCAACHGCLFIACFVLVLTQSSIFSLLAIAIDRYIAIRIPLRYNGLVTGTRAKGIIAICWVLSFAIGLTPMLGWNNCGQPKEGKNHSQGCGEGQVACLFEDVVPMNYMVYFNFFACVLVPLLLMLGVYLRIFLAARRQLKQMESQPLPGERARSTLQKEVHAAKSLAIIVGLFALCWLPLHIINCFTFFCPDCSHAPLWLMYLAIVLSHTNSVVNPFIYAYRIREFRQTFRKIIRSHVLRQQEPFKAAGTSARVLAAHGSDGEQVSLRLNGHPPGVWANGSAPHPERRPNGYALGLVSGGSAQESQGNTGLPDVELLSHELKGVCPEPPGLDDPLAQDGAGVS
# Adenosine receptor A2b = molecular target: T4, Adenosine receptor A2b (Homo sapiens, UniProt P29275); test: Displacement of radioligand from human recombinant adenosine A2B receptor at 21 degC after 60 mins by cell-based microplate scintillation counting
# T4 sequence (P29275 whole entry): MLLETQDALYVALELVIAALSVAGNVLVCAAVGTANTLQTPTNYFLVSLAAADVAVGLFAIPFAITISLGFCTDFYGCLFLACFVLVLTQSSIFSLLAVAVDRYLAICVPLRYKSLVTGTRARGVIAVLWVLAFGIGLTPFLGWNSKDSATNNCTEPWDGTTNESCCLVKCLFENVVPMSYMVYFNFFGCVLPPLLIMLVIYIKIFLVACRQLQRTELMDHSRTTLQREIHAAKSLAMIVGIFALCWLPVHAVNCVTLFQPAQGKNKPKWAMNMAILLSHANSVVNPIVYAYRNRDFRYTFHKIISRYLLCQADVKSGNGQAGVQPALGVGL
# Mus musculus [4] = test: Reversal of haloperidol-induced hypolocomotion in po dosed TO mouse assessed as time spent for locomotor activity administered 120 mins prior to testing done for 60 mins; type: functional, organism-based; method in brief: as §1
# [5] = molecular target: T5, Adenosine receptor A1 (Homo sapiens) (UniProt P30542); details: CHO-K1
# T5 sequence (whole entry): T1 sequence (P30542 whole entry)
# Mus musculus [6] = test: Increase in locomotor activity in mouse at 100 mg/kg administered for 4 days; type: functional, organism-based; set-up: dose 100 mg/kg
# [7] = molecular target: T6, Adenosine receptor A3 (Homo sapiens) (UniProt P0DMS8); details: CHO-K1
# T6 sequence (whole entry): T2 sequence (P0DMS8 whole entry)
# Adenosine receptor A2a [8] = molecular target: T3, Adenosine receptor A2a; details: CHO-K1
# [9] = molecular target: T7, Adenosine receptor A2b (Homo sapiens) (UniProt P29275); details: CHO-K1
# T7 sequence (whole entry): T4 sequence (P29275 whole entry)
# Rattus norvegicus [10] = test: Reversal of haloperidol-induced hypolocomotion in po dosed Sprague-Dawley rat assessed as minimal effective dose administered 120 mins prior to testing done for 60 mins; type: functional; details: read-out: MED; method in brief: as §1
# Mus musculus [11] = test: Reversal of haloperidol-induced hypolocomotion in po dosed TO mouse assessed as minimal effective dose administered 15 mins prior to testing done for 60 mins; type: functional; details: read-out: MED; method in brief: as §1
# Mus musculus [12] = test: Reversal of haloperidol-induced hypolocomotion in TO mouse assessed as time spent for locomotor activity at 1 mg/kg, po administered 15 mins prior to testing done for 60 mins; type: functional, organism-based; set-up: dose 1 mg/kg; method in brief: as §1
# Mus musculus [13] = test: Reversal of haloperidol-induced hypolocomotion in TO mouse assessed as time spent for locomotor activity at 30 mg/kg, po administered 15 mins prior and measured for 60 mins; type: functional, organism-based; set-up: dose 30 mg/kg
# Liver microsomes = test: Metabolic stability in rat liver microsomes after 30 mins; type: ADME, Microsome; details: 0.5 h
# Method in brief: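 Turnover by rodent liver microsomes measured as percent turnover after 30 min.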
# Rattus norvegicus [14] = test: Reversal of haloperidol-induced hypolocomotion in Sprague-Dawley rat assessed as time spent for locomotor activity at 30 mg/kg, po administered 120 mins prior and measured for 60 mins; type: functional, organism-based; set-up: dose 30 mg/kg
# [15] = Aqueous solubility in phosphate buffered saline; type: physicochemical
# [16] = molecular target: Voltage-gated inwardly rectifying potassium channel KCNH2 (Homo sapiens, UniProt Q12809); test: Binding affinity to human ERG at 30 uM by patch clamp technique
# Sequence of Voltage-gated inwardly rectifying potassium channel KCNH2 (Q12809 whole entry): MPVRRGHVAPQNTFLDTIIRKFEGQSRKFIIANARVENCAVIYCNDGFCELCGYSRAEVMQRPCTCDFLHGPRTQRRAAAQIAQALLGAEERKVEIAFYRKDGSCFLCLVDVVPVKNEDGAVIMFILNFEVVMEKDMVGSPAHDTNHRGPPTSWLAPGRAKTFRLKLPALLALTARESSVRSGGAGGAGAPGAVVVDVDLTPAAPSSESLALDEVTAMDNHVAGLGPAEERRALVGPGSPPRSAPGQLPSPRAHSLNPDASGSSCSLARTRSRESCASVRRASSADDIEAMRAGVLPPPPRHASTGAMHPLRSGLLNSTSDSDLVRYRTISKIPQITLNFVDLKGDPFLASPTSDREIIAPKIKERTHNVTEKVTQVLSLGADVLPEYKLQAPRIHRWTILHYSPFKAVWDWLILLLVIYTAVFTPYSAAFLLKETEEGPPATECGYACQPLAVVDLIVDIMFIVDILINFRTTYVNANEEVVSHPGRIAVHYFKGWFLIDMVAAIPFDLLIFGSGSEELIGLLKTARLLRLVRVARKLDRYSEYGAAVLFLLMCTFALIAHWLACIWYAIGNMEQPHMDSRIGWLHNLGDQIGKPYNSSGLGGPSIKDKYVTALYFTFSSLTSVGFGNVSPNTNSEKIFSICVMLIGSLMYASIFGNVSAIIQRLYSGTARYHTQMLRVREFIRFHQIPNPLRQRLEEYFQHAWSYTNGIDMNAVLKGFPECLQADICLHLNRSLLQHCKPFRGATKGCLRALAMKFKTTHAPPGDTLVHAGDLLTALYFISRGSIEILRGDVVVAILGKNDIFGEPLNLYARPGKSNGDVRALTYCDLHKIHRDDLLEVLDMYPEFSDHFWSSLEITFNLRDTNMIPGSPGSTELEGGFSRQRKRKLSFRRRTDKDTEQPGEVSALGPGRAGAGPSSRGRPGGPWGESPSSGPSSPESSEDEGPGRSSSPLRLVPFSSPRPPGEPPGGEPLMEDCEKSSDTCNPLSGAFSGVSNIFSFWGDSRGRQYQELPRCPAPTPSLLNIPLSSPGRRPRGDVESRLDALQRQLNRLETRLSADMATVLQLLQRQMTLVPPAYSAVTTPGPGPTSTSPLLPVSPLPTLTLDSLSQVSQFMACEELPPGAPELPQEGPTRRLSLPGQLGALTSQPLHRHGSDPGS
# Method in brief: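 hERG potassium channel examined by patch clamp at concentrations up to 30 µM, the maximal concentration reached in the protocol; response compared with vehicle alone.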
# [17] = Tmax in Sprague-Dawley rat at 2 mg/kg, iv; type: ADME, organism-based; set-up: dose 2 mg/kg, route intravenous; details: in vivo
# [18] = Oral bioavailability in Sprague-Dawley rat; type: ADME, organism-based; details: in vivo
# [19] = Apparent permeability across human Caco-2 cell membrane; type: ADME, cell-based; details: read-out: permeability
# [20] = Half life in Sprague-Dawley rat at 2 mg/kg, iv; type: ADME, organism-based; set-up: dose 2 mg/kg, route intravenous; details: in vivo
# Brain = test: Drug uptake in Sprague-Dawley rat brain at 2 mg/kg, iv; type: ADME, organism-based; set-up: dose 2 mg/kg, route intravenous; details: in vivo
# Method in brief: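 Male Sprague-Dawley rats dosed intravenously at 2 mg kg^-1; brain uptake calculated as brain/plasma AUClast ratio.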
# Mus musculus [21] = test: Toxicity in mouse at 100 mg/kg administered for 4 days; type: organism-based; set-up: dose 100 mg/kg; details: in vivo, 96 h
# Mus musculus [22] = test: Reversal of haloperidol-induced hypolocomotion in TO mouse assessed as time spent for locomotor activity at 0.3 mg/kg, po administered 15 mins prior to testing done for 60 mins; type: functional, organism-based; set-up: dose 0.3 mg/kg; method in brief: as §1
# Rattus norvegicus [23] = test: Reversal of haloperidol-induced hypolocomotion in Sprague-Dawley rat assessed as time spent for locomotor activity at 1 mg/kg, po administered 120 mins prior to testing done for 60 mins; type: functional, organism-based; set-up: dose 1 mg/kg; method in brief: as §1
# Homo sapiens [24] = species: Homo sapiens; test: Selectivity for human recombinant adenosine A2A receptor over human recombinant adenosine A2B receptor by cell-based assay
# Homo sapiens [25] = species: Homo sapiens; test: Selectivity for human recombinant adenosine A2A receptor over human recombinant adenosine A1 receptor by cell-based assay
# Homo sapiens [26] = species: Homo sapiens; test: Selectivity for human recombinant adenosine A2A receptor over human recombinant adenosine A3 receptor by cell-based assay
Ki (Adenosine receptor A1),Ki (Adenosine receptor A3),Ki (Adenosine receptor A2a [3]),Ki (Adenosine receptor A2b),SMILES,further results
–,–,–,–,CS(=O)(=O)O.Cc1cc(Cn2nnc3c(-c4ccco4)nc(N)nc32)ccc1N,solubility [1]: 36 mg/mL
50 nM,251 nM,1.5 nM,397 nM,CC(C)c1cc(Cn2nnc3c(-c4ccco4)nc(N)nc32)ccc1N,Activity (Rattus norvegicus [2]): inactive; Activity (Mus musculus [4]): inactive
–,–,–,–,Cc1cc(Cn2nnc3c(-c4ccco4)nc(N)nc32)ccc1N.Cl.Cl,solubility [1]: 18 mg/mL
–,–,–,–,Cc1cc(Cn2nnc3c(-c4ccco4)nc(N)nc32)ccc1N,KA [5]: 95 nM; Activity (Mus musculus [6]): Active; KA [7]: 1500 nM; KA (Adenosine receptor A2a [8]): 0.58 nM; KA [9]: 31 nM
63 nM,302 nM,–,123 nM,Nc1nc(-c2ccco2)c2nnn(Cc3ccccc3N)c2n1,minimal effective dose (Rattus norvegicus [10]): 10 mg/kg; minimal effective dose (Mus musculus [11]): 10 mg/kg
40 nM,636 nM,1.6 nM,181 nM,CNc1ccc(Cn2nnc3c(-c4ccco4)nc(N)nc32)cc1,Activity (Mus musculus [12]): Active
1120 nM,1080 nM,12 nM,258 nM,Nc1nc(-c2ccco2)c2nnn(Cc3ccccn3)c2n1,Activity (Rattus norvegicus [2]): inactive; Activity (Mus musculus [4]): inactive
26 nM,221 nM,1 nM,118 nM,CCc1cc(Cn2nnc3c(-c4ccco4)nc(N)nc32)ccc1N,Activity (Rattus norvegicus [2]): inactive; Activity (Mus musculus [4]): inactive
19 nM,260 nM,2.1 nM,6 nM,Cc1ccc(-c2nc(N)nc3c2nnn3Cc2ccccc2F)o1,minimal effective dose (Rattus norvegicus [10]): 3 mg/kg; Activity (Mus musculus [13]): inactive; Stability (Liver microsomes): Stable; minimal effective dose (Mus musculus [11]): 3 mg/kg; Activity (Rattus norvegicus [14]): inactive; solubility [15]: 30 µM
700 nM,2580 nM,11.1 nM,132 nM,NC(=O)c1cccc(Cn2nnc3c(-c4ccco4)nc(N)nc32)c1,Activity (Mus musculus [13]): inactive; Stability (Liver microsomes): Stable; Activity (Rattus norvegicus [14]): inactive; solubility [15]: 30 µM
117 nM,123 nM,2.3 nM,88 nM,Nc1nc(-c2ccco2)c2nnn(Cc3cccs3)c2n1,minimal effective dose (Rattus norvegicus [10]): 30 mg/kg; minimal effective dose (Mus musculus [11]): 30 mg/kg
131 nM,792 nM,2.5 nM,270 nM,Nc1cccc(Cn2nnc3c(-c4ccco4)nc(N)nc32)c1,Activity (Mus musculus [12]): Active
190 nM,752 nM,1.5 nM,46 nM,Nc1ccc(Cn2nnc3c(-c4ccco4)nc(N)nc32)cc1,Activity (Mus musculus [12]): Active
–,–,–,–,Cc1cc(Cn2nnc3c(-c4ccco4)nc(N)nc32)ccc1N [VIPADENANT],Activity [16]: Not Active; Tmax [17]: 0.5 h; bioavailability [18]: 35%; Papp [19]: 11 ×10⁻⁶ cm/s; half-life [20]: 2 h; Drug uptake (Brain): 57%; Activity (Mus musculus [21]): Non-toxic
1130 nM,2470 nM,22 nM,937 nM,CC(C)N(C)C(=O)c1cccc(Cn2nnc3c(-c4ccco4)nc(N)nc32)c1,Activity (Mus musculus [13]): inactive; Stability (Liver microsomes): Stable; Activity (Rattus norvegicus [14]): inactive; solubility [15]: 30 µM
–,–,–,–,CCn1c(=O)c2c(nc(/C=C/c3ccc(OC)c(OC)c3)n2C)n(CC)c1=O,Activity (Mus musculus [22]): Active; Activity (Rattus norvegicus [23]): Active
118 nM,1180 nM,2 nM,226 nM,Nc1nc(-c2ccco2)c2nnn(Cc3ccc(F)cc3F)c2n1,fold change (FC) (Homo sapiens [24]): > 50; Activity (Mus musculus [13]): inactive; Stability (Liver microsomes): Stable; fold change (FC) (Homo sapiens [25]): > 50; fold change (FC) (Homo sapiens [26]): > 50; Activity (Rattus norvegicus [14]): inactive; solubility [15]: 30 µM
769 nM,1230 nM,28 nM,440 nM,Nc1nc(-c2ccco2)c2nnn(Cc3ccc([N+](=O)[O-])cc3)c2n1,Activity (Mus musculus [13]): inactive; Stability (Liver microsomes): Stable; Activity (Rattus norvegicus [14]): inactive; solubility [15]: 30 µM
931 nM,1020 nM,14.5 nM,225 nM,Nc1nc(-c2ccco2)c2nnn(Cc3cccnc3)c2n1,Activity (Rattus norvegicus [2]): inactive; Activity (Mus musculus [4]): inactive

SMILES,Ki (Adenosine receptor A1),Ki (Adenosine receptor A3),Ki (Adenosine receptor A2a [3]),Ki (Adenosine receptor A2b),further results
Nc1nc(-c2ccco2)c2nnn(Cc3ccsc3)c2n1,78 nM,136 nM,1.9 nM,164 nM,Activity (Rattus norvegicus [2]): inactive; Activity (Mus musculus [4]): inactive
